The nature of test [1]: inhibitors of TNFa-induced NFkB p65 translocation, primary screen, imaging, HUVEC, MLSMR starter and 10KST1 sets (AID 438).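 Further: compound added about 3h40 before a 20 min TNFalpha stimulation.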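 On inhibition: signal is the nuclear over cytoplasmic p65 intensity ratio per well.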 The note with it: HUVEC TNFa-induced p65 nuclear translocation; cell count: measured here: nuclei count (cytotoxicity indicator), at 2.08 µM; inhibition: at 2 µM, stronger effect = higher value, 0% TNFa-plus-vehicle, 100% no-TNFa wells.
A short description of test [2]: inhibitors of mutant huntingtin aggregation, primary screen, imaging, exon1htt(103Q)mCFP cells, high-content imaging (AID 483;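 active means visual image review flags a hit and inhibition of aggregation exceeds 20%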;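 further: compound exposure lasted 3 days before fixation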;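 on nuclei count: percent of the per-plate median nuclei count of sample wells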). The following applies: exon1htt(103Q)mCFP cell line, aggregate imaging, at 2 µM; inhibition of aggregation: stronger effect = higher value; nuclei count: measured here: cell count, toxicity.
The nature of test [3]: inhibitors of E-selectin induction by TNFa, primary screen, imaging, HUVEC, immunofluorescence, MLSMR starter and 10KST1 sets (AID 487;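 active means visually confirmed hit in the image check and inhibition above 20%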;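 on inhibition: signal is fraction of cell area covered by stained E-selectin grains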;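 on nuclei count: 100% = median nuclei count of all wells on the same plate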). The note with it: HUVEC TNFalpha-induced E-selectin immunofluorescence imaging, at 2 µM; inhibition: stronger effect = higher value; nuclei count: measured here: cell number, toxicity.
Test [4] addresses Voltage-gated potassium channel subunit beta-2 (Rattus norvegicus) (UniProt P62483). As to the kind of experiment: KvBeta enzyme negative modulators, primary screen, biochemical, NADPH fluorescence (AID 622;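 active means fluorescence slope higher than the sample average by over 3 SD, cut at about -0.22 in these data, passing the limit was not always enough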;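 further: slope of raw intensity against log time taken from 70 to 1610 s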). The note with it: recombinant KvBeta, 4-cyanobenzaldehyde reduction, at 10 µM, stronger effect = higher value.
Test [5] shares this target. As to the kind of experiment: KvBeta positive modulators, primary screen, biochemical, NADPH fluorescence (AID 623;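 active means NADPH fluorescence slope more negative than the mean of all samples by about 3 SD, 99.7% confidence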;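 further: fluorescence intensity change per second fitted from 20 to 320 s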). The note with it: Recombinant KvBeta, NADPH fluorescence decrease slope, 10 min; at 10 µM; stronger effect = lower value.
Test [6] has as its target Muscarinic acetylcholine receptor M4 (Homo sapiens) (UniProt P08173). As to the kind of experiment: compounds altering M4/GIRK thallium flux, either direction, primary screen, M4 allosteric agonist project, cell-based, HEK293 M4/GIRK, BTC-AM (AID 625;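 active means fluorescence slope after compound addition differing from the mean of all tested samples at 99.7% confidence, mostly higher but some lower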;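 further: thallium influx through GIRK channels coupled to M4 in HEK293 cells with BTC-AM dye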). The following applies: at 10 µM, actives lie on both sides. The procedure, abridged: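 Material: HEK293 cells with M4 receptor and GIRK channels; Times: cells overnight at 37 °C, BTC-AM loading 1 h, reads 2 min total; Technique: kinetic BTC-AM fluorescence sampled at 1 Hz, 10 s pre-addition baseline; Read-out basis: slope over 15–24 s of trace normalized to starting intensity; Controls: carbachol positive, DMSO negative.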

Test [7] in a line: inhibitors of Sendai virus-induced IRF3 signaling, primary screen, TLR/RLR signaling modifier project, cell-based, Sendai virus stimulus, luciferase, 10K MLSCN set (AID 602276;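 active means inhibition at or above 50% at 10 µM; inactive means inhibition below 50%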;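 further: firefly luciferase from ISG56 promoter only with Renilla not read in this screen; 0% = Sendai virus plus DMSO and 100% = medium plus DMSO without virus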). The following applies: HEK293 RL24 IRF3 luciferase reporter, at 10 µM, stronger effect = higher value.
The nature of test [8]: inhibitors of poly I:C-induced TLR3 signaling, primary screen, cell-based, poly I:C stimulus, luciferase, 10K MLSCN set (AID 602277;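 active means inhibition of the reporter signal at or above 50%; inactive means inhibition below 50%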). The note with it: HEK293-TLR3 RL24 IRF3 luciferase reporter, at 10 µM, stronger effect = higher value. On the technique in general: In a reporter assay the amount or activity of a reporter protein is the signal.

Active and inactive are the calls of the source.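 How the source made its calls, unless noted: active means inhibition above 20% together with a positive visual image hit; inconclusive means visual image hit but inhibition not above 20%; inactive means no visual image hit.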

We go through 14 compounds from PubChem BioAssay.

In general, inhibition refers to the drop in the measured response relative to a control, in per cent.

Voltage-gated potassium channel subunit beta-2 (Rattus norvegicus), sequence (P62483 whole entry, looked up): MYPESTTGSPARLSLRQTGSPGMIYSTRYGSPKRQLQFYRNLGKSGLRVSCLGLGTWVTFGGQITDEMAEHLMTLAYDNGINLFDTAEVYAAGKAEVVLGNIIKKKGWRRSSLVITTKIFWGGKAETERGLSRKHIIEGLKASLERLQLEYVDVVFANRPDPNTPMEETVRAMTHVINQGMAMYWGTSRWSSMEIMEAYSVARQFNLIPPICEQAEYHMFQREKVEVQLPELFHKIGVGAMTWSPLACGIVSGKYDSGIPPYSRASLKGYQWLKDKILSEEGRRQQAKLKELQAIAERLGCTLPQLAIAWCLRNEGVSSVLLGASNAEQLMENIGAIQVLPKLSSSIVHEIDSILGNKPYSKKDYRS
Muscarinic acetylcholine receptor M4 (Homo sapiens), sequence (P08173 whole entry, looked up): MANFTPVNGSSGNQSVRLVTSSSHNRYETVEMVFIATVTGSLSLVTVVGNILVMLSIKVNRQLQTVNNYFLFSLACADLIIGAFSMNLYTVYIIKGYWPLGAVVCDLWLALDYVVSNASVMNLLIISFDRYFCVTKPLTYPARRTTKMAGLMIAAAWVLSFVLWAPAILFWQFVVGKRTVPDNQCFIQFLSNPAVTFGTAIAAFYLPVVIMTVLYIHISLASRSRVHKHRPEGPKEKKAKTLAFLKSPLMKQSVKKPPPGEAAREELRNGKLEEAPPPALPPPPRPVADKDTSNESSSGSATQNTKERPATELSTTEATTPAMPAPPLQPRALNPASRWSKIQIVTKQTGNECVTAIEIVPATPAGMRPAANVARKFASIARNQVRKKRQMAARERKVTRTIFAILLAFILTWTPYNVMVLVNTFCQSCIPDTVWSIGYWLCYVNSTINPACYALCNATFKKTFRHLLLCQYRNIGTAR

Take `COc1ccc(N2CCN(C(=O)CSc3nnc(Cn4nnc5ccccc54)n3C)CC2)cc1`: the cell count in test [1] stood at 525. Further, the inhibition was 5.7% (inactive) in test [1], -48.7% (inactive) in test [3], -9.14% (inactive) in test [7] and -5.63% (inactive) in test [8]. Further, in test [2], the inhibition of aggregation was -2.8% (inactive). For the same compound, the nuclei count in test [2] was 103%; in test [3], 101%. The fluorescence slope was -0.578 (inactive) in test [4] and 0.0066 (inactive) in test [6]. Moreover, in test [5], the NADPH fluorescence slope is -2.5e-05 (inactive).

For `Cc1cc(-c2ccccc2)c2c3c(cn2n1)c(=O)n(C)c(=O)n3C`, in test [1], the cell count stood at 386. Also, the inhibition in test [1] was 2% (inactive); in test [3] it was -14.4% (inactive); in test [7], 17.8% (inactive); in test [8] it was 27.8% (inactive). Further, the inhibition of aggregation in test [2] was -0.2% (inactive). Also, the nuclei count in test [2] is 116%; in test [3] it was 86.7%. For the same compound, the figures for the fluorescence slope in test [4] and in test [6] were -0.59 (inactive) and 0.00111 (inactive), respectively. The NADPH fluorescence slope in test [5] is -1.7e-06 (inactive).

In the case of `Cc1cc(NCCCn2ccnc2)n2c(nc3ccccc32)c1C#N`, the cell count in test [1] amounted to 276. The inhibition in test [1] is -23.5% (inactive); in test [3], 16.6% (inactive); in test [7], -6.75% (inactive); in test [8] it was -0.197% (inactive). Further, the inhibition of aggregation in test [2] is 17.7% (inactive). The nuclei count stood at 70.2% in test [2] and 80.2% in test [3]. In addition, the fluorescence slope was -0.501 (inactive) in test [4] and 0.00606 (inactive) in test [6]. The NADPH fluorescence slope in test [5] is 2e-06 (inactive).

With `Cc1nc2ccccc2c(=O)n1NC(=O)c1ccc(F)cc1Cl`, in test [1], the cell count was found to be 302. The inhibition in test [1] is 5% (inactive); in test [3], 21.5% (inactive); in test [7], 10.8% (inactive); in test [8], 8.86% (inactive). Also, in test [2], the inhibition of aggregation is 9.2% (inactive). The nuclei count was determined as 87.5% in test [2] and 70.3% in test [3]. The fluorescence slope in test [4] is -0.483 (inactive); in test [6], 0.00433 (inactive). Further, the NADPH fluorescence slope in test [5] was -2.3e-05 (inactive).

As to `Cc1ccc(C(C)C)c(OCCCN2CC(C)OC(C)C2)c1` (centres undefined), in test [1], the cell count came out at 344. Further, the inhibition is -3.9% (inactive) in test [1], -2.6% (inactive) in test [3], 8.84% (inactive) in test [7] and 26.1% (inactive) in test [8]. In addition, the inhibition of aggregation in test [2] is -17.9% (inactive). In addition, the nuclei count in test [2] worked out at 106%; in test [3], 100%. For the same compound, the figures for the fluorescence slope in test [4] and in test [6] were -0.243 (inactive) and 0.00607 (inactive), respectively. In test [5], the NADPH fluorescence slope was -5.1e-06 (inactive).

As for `COc1ccc(N(CC(=O)Nc2ccccc2SC)S(C)(=O)=O)cc1OC`, the cell count in test [1] is 485. The inhibition in test [1] is -15.7% (inactive); in test [3] it was -4.5% (inactive); in test [7], 19.9% (inactive); in test [8] it was 19.3% (inactive). The inhibition of aggregation in test [2] is -12% (inactive). Also, the nuclei count in test [2] came out at 65.5%; in test [3], 102%. Further, the fluorescence slope was -0.468 (inactive) in test [4] and 0.00494 (inactive) in test [6]. In test [5], the NADPH fluorescence slope is -9.7e-06 (inactive).

Turning to `O=c1c2c3nc4ccccc4nc3n(CC3CCCO3)c2ncn1CCc1ccccc1` (centres undefined), the cell count in test [1] was 440. In addition, the inhibition in test [1] was -3.2% (inactive); in test [3], -90.8% (inactive); in test [7], 12.8% (inactive); in test [8], 19.1% (inactive). For the same compound, the inhibition of aggregation in test [2] is -0.4% (inactive). Also, the nuclei count in test [2] came to 116%; in test [3], 107%. The fluorescence slope in test [4] was -0.378 (inactive); in test [6] it was 0.00514 (inactive). In addition, in test [5], the NADPH fluorescence slope was -1.1e-05 (inactive).

`CCOc1ccccc1Nc1ncnc2ccccc12`: in test [1], the cell count stood at 394. The inhibition in test [1] is 9.3% (inactive); in test [3], -40.8% (inactive); in test [7], 5.79% (inactive); in test [8], -12% (inactive). Besides, the inhibition of aggregation in test [2] is 8% (inactive). In addition, the results for the nuclei count in test [2] and in test [3] were 93.2% and 120%, respectively. Besides, the fluorescence slope in test [4] was -0.548 (inactive); in test [6], 0.00457 (inactive). Besides, the NADPH fluorescence slope in test [5] is -1.6e-05 (inactive).

`Cc1cccc(CS(=O)(=O)Cc2ccc(C(=O)NCC3CCCO3)o2)c1` (centres undefined): in test [1], the cell count was determined as 450. The inhibition in test [1] is 4.5% (inactive); in test [3], -36.2% (inactive); in test [7], -2% (inactive); in test [8], 8.02% (inactive). Moreover, the inhibition of aggregation in test [2] was 13.6% (inactive). Besides, the nuclei count in test [2] stood at 99.3%; in test [3], 112%. Besides, the figures for the fluorescence slope in test [4] and in test [6] were -0.582 (inactive) and 0.00601 (inactive), respectively. In addition, in test [5], the NADPH fluorescence slope is 9.9e-06 (inactive).

For `Cn1nc(-c2ccc(C(=O)NCC3CCCO3)cc2)c2ccccc2c1=O` (centres undefined), the cell count in test [1] came out at 796. The inhibition in test [1] was -3.5% (inactive); in test [3], -18.3% (inactive); in test [7], 19.3% (inactive); in test [8] it was 31.4% (inactive). The inhibition of aggregation in test [2] was 37.8% (inactive). Further, the nuclei count turned out to be 104% in test [2] and 116% in test [3]. The values for the fluorescence slope in test [4] and in test [6] were -0.574 (inactive) and 0.00681 (inactive), respectively. Moreover, the NADPH fluorescence slope in test [5] is -5.3e-05 (inactive).

Consider `Cc1ccc(S(=O)(=O)N(C)CC(=O)NC2CC(C)(C)NC(C)(C)C2)cc1`, for which, in test [1], the cell count is 331. The inhibition in test [1] is -6.6% (inactive); in test [3] it was 1.9% (inactive); in test [7] it was 11.7% (inactive); in test [8], 22.6% (inactive). The inhibition of aggregation in test [2] is 6.2% (inactive). The nuclei count in test [2] amounted to 98.6%; in test [3], 89.8%. The fluorescence slope is -0.555 (inactive) in test [4] and 0.00697 (inactive) in test [6]. In test [5], the NADPH fluorescence slope is -1.8e-05 (inactive).

Consider `COC(=O)Nc1ccc(S(=O)(=O)N(C)CC(F)(F)C(F)F)cc1`, for which the cell count in test [1] turned out to be 642. The inhibition in test [1] was -11.1% (inactive); in test [3] it was -57.5% (inactive); in test [7], 12% (inactive); in test [8] it was 13.7% (inactive). In addition, the inhibition of aggregation in test [2] was -5.6% (inactive). Besides, the nuclei count in test [2] turned out to be 114%; in test [3] it was 86.7%. The results for the fluorescence slope in test [4] and in test [6] were -0.568 (inactive) and 0.00406 (inactive), respectively. In addition, the NADPH fluorescence slope in test [5] is 3.2e-05 (inactive).

With `O=c1[nH]c2cccnc2n1Cc1ccco1`, the cell count in test [1] came out at 325. In addition, the inhibition in test [1] was -4.2% (inactive); in test [3], -5.2% (inactive); in test [7], 7.81% (inactive); in test [8], 6.25% (inactive). Also, the inhibition of aggregation in test [2] is -15% (inactive). For the same compound, the nuclei count in test [2] came to 114%; in test [3], 119%. Moreover, the fluorescence slope in test [4] was -0.323 (inactive); in test [6] it was 0.0064 (inactive). Further, the NADPH fluorescence slope in test [5] is -4.8e-05 (inactive).

On to `CN(Cc1ccccc1)Cc1nc2c([nH]1)c(=O)[nH]c(=O)n2C`, for which the cell count in test [1] worked out at 276. The inhibition in test [1] is 12.9% (inactive); in test [3] it was 69.5% (active); in test [7], 7.51% (inactive); in test [8], 14.7% (inactive). For the same compound, the inhibition of aggregation in test [2] was -1.6% (inactive). The values for the nuclei count in test [2] and in test [3] were 96% and 91.4%, respectively. The fluorescence slope was -0.371 (inactive) in test [4] and 0.0061 (inactive) in test [6]. Further, the NADPH fluorescence slope in test [5] was -0.000115 (inactive).
